Reference: ChEMBL document CHEMBL4020841, “Structure Guided Lead Generation toward Nonchiral M. tuberculosis Thymidylate Kinase Inhibitors” (J Med Chem, 2018)
Active and inactive are the calls of the source. No cut-off for these calls is given here.

Experiments:
[1] = Inhibition of Mycobacterium tuberculosis TMPK expressed in Escherichia coli BLi5 using dTMP as substrate in presence of ATP by spectrophotometric based LDH/PK/nucleoside diphosphate kinase enzyme coupled assay
Summary of the method: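 Wild-type enzyme from pHL50 in E. coli BLi5, purified by Blue-Sepharose then gel filtration. IC50 fit to four-parameter logistic of % inhibition.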

[2] = system: Mycobacterium tuberculosis; test: Inhibition of Mycobacterium tuberculosis TMPK expressed in Escherichia coli BLi5 at 0.8 mM using dTMP as substrate in presence of ATP by spectrophotometric based LDH/PK/nucleoside diphosphate kinase enzyme coupled assay

SMILES: Cc1cn(CC2CCN(Cc3ccc(Oc4ccccc4)cc3)CC2)c(=O)[nH]c1=O
- IC50 [1]: > 2000 µM

SMILES: Cc1cn(C2CCN(Cc3ccccn3)CC2)c(=O)[nH]c1=O
- IC50 [1]: 96 µM

SMILES: Cc1cn(C2CCN(Cc3nccc4ccccc34)CC2)c(=O)[nH]c1=O
- IC50 [1]: 27 µM

SMILES: Cc1cn(C2CN(CCc3cccc(Oc4ccccc4)c3)C2)c(=O)[nH]c1=O
- IC50 [1]: 1910 µM

SMILES: Cc1cn(C2CCN(Cc3ccc(Oc4ccccc4)cc3)CC2)c(=O)[nH]c1=O
- IC50 [1]: 29 µM

SMILES: Cc1cn(C2CN(Cc3cccc(Oc4ccccc4)c3)C2)c(=O)[nH]c1=O
- IC50 [1]: 944 µM

SMILES: Cc1cn(C2CCN(Cc3ccc(N(C)C)cc3)CC2)c(=O)[nH]c1=O
- IC50 [1]: 328 µM

SMILES: Cc1ccc(CN2CCC(n3cc(C)c(=O)[nH]c3=O)CC2)cc1
- IC50 [1]: 168 µM

SMILES: Cc1cn(C2CCN(Cc3ccnc4ccccc34)CC2)c(=O)[nH]c1=O
- IC50 [1]: 25 µM

SMILES: Cc1cn(C2CCN(Cc3ccco3)CC2)c(=O)[nH]c1=O
- IC50 [1]: 114 µM

SMILES: Cc1cn(C2CCN(Cc3cc4ccccc4cn3)CC2)c(=O)[nH]c1=O
- IC50 [1]: 26 µM

SMILES: Cc1cn(C2CCN(Cc3cc(Oc4ccccc4)c4ccc(Cl)cc4n3)CC2)c(=O)[nH]c1=O
- IC50 [1]: 1.8 µM

SMILES: Cc1cn(C2CCN(Cc3ccc(C(=O)O)cc3)CC2)c(=O)[nH]c1=O
- IC50 [1]: 141 µM

SMILES: Cc1cn(C2CCN(Cc3ccc(Cl)cc3)CC2)c(=O)[nH]c1=O
- IC50 [1]: 40 µM

SMILES: Cc1cn(C2CN(Cc3ccc(Oc4ccccc4)cc3)C2)c(=O)[nH]c1=O
- IC50 [1]: 832 µM

SMILES: Cc1cn(CC2CCN(Cc3cccc(Oc4ccccc4)c3)CC2)c(=O)[nH]c1=O
- inhibition [2]: inactive

SMILES: COc1ccc(CN2CCC(n3cc(C)c(=O)[nH]c3=O)CC2)cc1
- IC50 [1]: 113 µM

SMILES: Cc1cn(C2CCN(CC3CCCCC3)CC2)c(=O)[nH]c1=O
- IC50 [1]: 1120 µM

SMILES: Cc1cn(C2CCN(Cc3cccc(C(=O)O)n3)CC2)c(=O)[nH]c1=O
- IC50 [1]: 143 µM

SMILES: Cc1cccc(CN2CCC(n3cc(C)c(=O)[nH]c3=O)CC2)c1
- IC50 [1]: 72 µM

SMILES: Cc1cn(C2CCN(Cc3ccccc3)CC2)c(=O)[nH]c1=O
- IC50 [1]: 138 µM

SMILES: Cc1cn(C2CCN(CCc3cccc(Oc4ccccc4)c3)CC2)c(=O)[nH]c1=O
- IC50 [1]: 11 µM

SMILES: Cc1cn(C2CCN(Cc3cncc4ccccc34)CC2)c(=O)[nH]c1=O
- IC50 [1]: 25 µM

SMILES: Cc1cn(C2CCN(Cc3cc4ccccc4o3)CC2)c(=O)[nH]c1=O
- IC50 [1]: 23 µM

SMILES: Cc1cn(C2CCN(Cc3cccnc3)CC2)c(=O)[nH]c1=O
- IC50 [1]: 75 µM

SMILES: Cc1cn(C2CCN(Cc3ccc(C#N)cc3)CC2)c(=O)[nH]c1=O
- IC50 [1]: 35 µM

SMILES: Cc1cn(C2CCN(Cc3ccoc3)CC2)c(=O)[nH]c1=O
- IC50 [1]: 254 µM

SMILES: Cc1cn(C2CCN(Cc3cnc4ccccc4c3)CC2)c(=O)[nH]c1=O
- IC50 [1]: 17 µM

SMILES: Cc1cn(C2CCN(Cc3cccc4ccccc34)CC2)c(=O)[nH]c1=O
- IC50 [1]: 38 µM

SMILES: Cc1cn(C2CCN(Cc3cccc(Oc4ccccc4)c3)CC2)c(=O)[nH]c1=O
- IC50 [1]: 6.1 µM

SMILES: Cc1cn(C2CCN(Cc3ccncc3)CC2)c(=O)[nH]c1=O
- IC50 [1]: 49 µM

SMILES: Cc1cn(C2CN(CCCc3cccc(Oc4ccccc4)c3)C2)c(=O)[nH]c1=O
- IC50 [1]: 1140 µM

SMILES: Cc1cn(C2CCN(Cc3ccc4ccccc4c3)CC2)c(=O)[nH]c1=O
- IC50 [1]: 20 µM

SMILES: Cc1cn(C2CCN(C(=O)c3cccc(Oc4ccccc4)c3)CC2)c(=O)[nH]c1=O
- IC50 [1]: 235 µM

SMILES: Cc1cn(C2CCN(C(=O)c3ccc(Oc4ccccc4)cc3)CC2)c(=O)[nH]c1=O
- IC50 [1]: 353 µM
